Measured values as given in ChEMBL document CHEMBL1926598, “Synthesis, anti-inflammatory activity and ulcerogenic liability of novel nitric oxide donating/chalcone hybrids” (Bioorg Med Chem, 2012).

Columns and labels:
[1] = Induction of nitric oxide release at 0.1 mM after 1 hr in phosphate buffer at pH 7.4 by Griess assay; format: physicochemical; settings: pH 7.4, 1 h, 100 µM
Method in brief: (§1)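 Compound at a final 10^-4 M with 0.5 mM N-acetylcysteine in phosphate buffer pH 7.4 at 37 °C. Reaction mixture treated with Griess reagent (sulfanilamide, N-naphthylethylenediamine, phosphoric acid), 10 min at room temperature, absorbance read at 546 nm. Sodium nitrite standards (10–80 nmol/mL) used for calibration. NO reported as mol/mol, n = 4 reaction mixtures.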

[2] = Induction of nitric oxide release at 0.1 mM after 4 hrs in phosphate buffer at pH 7.4 by Griess assay; format: physicochemical; settings: pH 7.4, 4 h, 100 µM; method in brief: as §1
[3] = Induction of nitric oxide release at 0.1 mM after 3 hrs in phosphate buffer at pH 7.4 by Griess assay; format: physicochemical; settings: pH 7.4, 3 h, 100 µM; method in brief: as §1
[4] = Induction of nitric oxide release at 0.1 mM after 5 hrs in phosphate buffer at pH 7.4 by Griess assay; format: physicochemical; settings: pH 7.4, 5 h, 100 µM; method in brief: as §1
Rattus norvegicus [5] = experiment: Antiinflammatory activity in albino rat assessed as inhibition of carrageenan-induced paw edema at 100 mg/kg, po administered 30 mins prior to challenge measured after 1 hr relative to untreated control; format: functional
Method in brief: (§2)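 Adult male albino rats (120–140 g), groups of four, fasted 24 h with water allowed. Test compound suspended in 0.5% w/v CMC in water, given orally at 100 mg/kg; controls received CMC alone. After 30 min, 0.1 mL of 1% carrageenan in saline injected subplantar into right hind paw, saline into left. Paw thickness measured by caliper; % inhibition = [(VR−VL)control − (VR−VL)treated]/(VR−VL)control ×100; one-way ANOVA versus control.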

Rattus norvegicus [6] = experiment: Antiinflammatory activity in albino rat assessed as inhibition of carrageenan-induced paw edema at 100 mg/kg, po administered 30 mins prior to challenge measured after 4 hrs relative to untreated control; format: functional; method in brief: as §2
Rattus norvegicus [7] = experiment: Antiinflammatory activity in albino rat assessed as inhibition of carrageenan-induced paw edema at 100 mg/kg, po administered 30 mins prior to challenge measured after 3 hrs relative to indomethacin; format: functional; design: scale not given: the % may be the effect or the level left
Method in brief: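 Carrageenan paw edema in male albino rats (120–140 g, n = 4, fasted 24 h), compound 100 mg/kg po in 0.5% CMC 30 min before subplantar 1% carrageenan (0.1 mL). Percent edema inhibition at the stated hour from right minus left paw thickness versus the CMC control, then expressed as a percentage of the indomethacin (100 mg/kg) response at the same time.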

Rattus norvegicus [8] = experiment: Antiinflammatory activity in albino rat assessed as inhibition of carrageenan-induced paw edema at 100 mg/kg, po administered 30 mins prior to challenge measured after 2 hrs relative to untreated control; format: functional; method in brief: as §2
[9] = Induction of nitric oxide release at 0.1 mM after 6 hrs in phosphate buffer at pH 7.4 by Griess assay; format: physicochemical; settings: pH 7.4, 6 h, 100 µM; method in brief: as §1
Rattus norvegicus [10] = experiment: Antiinflammatory activity in albino rat assessed as inhibition of carrageenan-induced paw edema at 100 mg/kg, po administered 30 mins prior to challenge measured after 3 hrs relative to untreated control; format: functional; method in brief: as §2
[11] = Induction of nitric oxide release at 0.1 mM in 0.1 N HCl buffer at pH 1.0 by Griess assay; format: physicochemical; settings: pH 1, 100 µM
Method in brief: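 Griess procedure as at neutral pH, but in 0.1 N HCl pH 1 in place of phosphate buffer. Compound at a final 10^-4 M with N-acetylcysteine, 37 °C. Absorbance read at 546 nm against sodium nitrite standards (10–80 nmol/mL). Release expressed relative to a theoretical 1 mol NO/mol compound.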

Rattus norvegicus [12] = experiment: Antiinflammatory activity in albino rat assessed as inhibition of carrageenan-induced paw edema at 100 mg/kg, po administered 30 mins prior to challenge measured after 5 hrs relative to untreated control; format: functional; method in brief: as §2
[13] = Induction of nitric oxide release at 0.1 mM after 2 hrs in phosphate buffer at pH 7.4 by Griess assay; format: physicochemical; settings: pH 7.4, 2 h, 100 µM; method in brief: as §1
Rattus norvegicus [14] = experiment: Gastric toxicity in albino rat assessed as ulcer index at 100 mg/kg, po after 5 hrs; format: organism-based; design: dose 100 mg/kg, route oral; settings: in vivo
Method in brief: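 Rats dosed orally at 100 mg/kg in 0.5% CMC (n = 4). Stomach lesions counted and graded by area: level I <1 mm², II 1–3 mm², III >3 mm². Ulcer index = 1×(level I count) + 2×(level II) + 3×(level III). Mean ± SEM; one-way ANOVA versus control.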

Compound	Activity [1]	Activity [2]	Activity [3]	Activity [4]	inhibition in vivo at 100 mg/kg (Rattus norvegicus [5])	inhibition in vivo at 100 mg/kg (Rattus norvegicus [6])	Activity (Rattus norvegicus [7])	inhibition in vivo at 100 mg/kg (Rattus norvegicus [8])	Activity [9]	inhibition in vivo at 100 mg/kg (Rattus norvegicus [10])	Activity [11]	inhibition in vivo at 100 mg/kg (Rattus norvegicus [12])	Activity [13]	UI (Rattus norvegicus [14])
O=C(CO[N+](=O)[O-])Nc1ccc(C(=O)/C=C/c2ccc3c(c2)OCO3)cc1	0.39 mol/mol	0.64 mol/mol	0.6 mol/mol	0.73 mol/mol	38%	55%	79%	45%	0.67 mol/mol	61%	Not Active	54%	0.45 mol/mol	3
Nc1ccc(C(=O)/C=C/c2ccco2)cc1	–	–	–	–	33%	33%	–	38%	–	42%	–	30%	–	29
COc1ccc(/C=C/C(=O)c2ccc(NC(=O)C(C)Br)cc2)cc1 (centres undefined)	–	–	–	–	39%	38%	–	40%	–	40%	–	31%	–	30.1
COc1ccc(/C=C/C(=O)c2ccc(NC(=O)COc3ccc(/C(C)=N\O)cc3)cc2)cc1	0.11 mol/mol	0.3 mol/mol	0.14 mol/mol	0.16 mol/mol	33%	42%	59%	41%	0.15 mol/mol	46%	Not Active	37%	0.12 mol/mol	5
CC(Br)C(=O)Nc1ccc(C(=O)/C=C/c2ccco2)cc1 (centres undefined)	–	–	–	–	30%	36%	–	37%	–	42%	–	34%	–	25.3
COc1ccc(/C=C/C(=O)c2ccc(NC(=O)COCc3c(-c4ccccc4)no[n+]3[O-])cc2)cc1	0.11 mol/mol	0.482 mol/mol	0.47 mol/mol	0.52 mol/mol	30%	55%	73%	42%	0.3 mol/mol	56%	Not Active	49%	0.27 mol/mol	2
C/C(=N/O)c1ccc(OCC(=O)Nc2ccc(C(=O)/C=C/c3ccc4c(c3)OCO4)cc2)cc1	0.14 mol/mol	0.31 mol/mol	0.25 mol/mol	0.26 mol/mol	40%	52%	77%	49%	0.24 mol/mol	59%	Not Active	44%	0.16 mol/mol	4
C/C(=N/O)c1ccc(OCC(=O)Nc2ccc(C(=O)/C=C/c3ccc(Cl)cc3)cc2)cc1	0.13 mol/mol	0.41 mol/mol	0.22 mol/mol	0.37 mol/mol	39%	55%	85%	54%	0.36 mol/mol	66%	Not Active	49%	0.19 mol/mol	2.2
COc1ccc(/C=C/C(=O)c2ccc(NC(=O)COc3ccc(C(C)=O)cc3)cc2)cc1	–	–	–	–	28%	33%	–	35%	–	42%	–	30%	–	6
O=C(CO[N+](=O)[O-])Nc1ccc(C(=O)/C=C/c2ccco2)cc1	0.15 mol/mol	0.59 mol/mol	0.37 mol/mol	0.63 mol/mol	34%	40%	61%	36%	0.59 mol/mol	48%	Not Active	39%	0.28 mol/mol	7
[O-][n+]1onc(-c2ccccc2)c1CO	–	–	–	–	–	–	–	–	–	–	–	–	–	1.5
CC(=O)c1ccc(OCC(=O)Nc2ccc(C(=O)/C=C/c3ccc(Cl)cc3)cc2)cc1	–	–	–	–	43%	58%	–	52%	–	61%	–	55%	–	8.1
COc1ccc(/C=C/C(=O)c2ccc(N)cc2)cc1	–	–	–	–	42%	48%	–	48%	–	51%	–	40%	–	22.5
O=C(CBr)Nc1ccc(C(=O)/C=C/c2ccc3c(c2)OCO3)cc1	–	–	–	–	40%	48%	–	45%	–	53%	–	46%	–	24
Nc1ccc(C(=O)/C=C/c2ccc3c(c2)OCO3)cc1	–	–	–	–	32%	50%	–	44%	–	55%	–	47%	–	20
Nc1ccc(C(=O)/C=C/c2ccc(Cl)cc2)cc1	–	–	–	–	41%	58%	–	50%	–	60%	–	54%	–	18
CC(Br)C(=O)Nc1ccc(C(=O)/C=C/c2ccc(Cl)cc2)cc1 (centres undefined)	–	–	–	–	39%	54%	–	45%	–	59%	–	50%	–	16.7
COc1ccc(/C=C/C(=O)c2ccc(NC(=O)CBr)cc2)cc1	–	–	–	–	37%	41%	–	42%	–	46%	–	34%	–	28
O=C(CBr)Nc1ccc(C(=O)/C=C/c2ccco2)cc1	–	–	–	–	30%	33%	–	37%	–	41%	–	25%	–	25.8
CC(=O)c1ccc(OCC(=O)Nc2ccc(C(=O)/C=C/c3ccco3)cc2)cc1	–	–	–	–	28%	39%	–	32%	–	45%	–	36%	–	5
CC(Br)C(=O)Nc1ccc(C(=O)/C=C/c2ccc3c(c2)OCO3)cc1 (centres undefined)	–	–	–	–	37%	53%	–	43%	–	56%	–	50%	–	18
